This is a sample that favours compounds with a hit; in the whole collection about 2.8% have one here.
EBI2 block = EBI2 receptor antagonists, beta-arrestin recruitment, primary screen, cell-based, luminescence, 7a,25-OHC stimulation, uHTS; AID 651636, 2012; G-protein coupled receptor 183 (Homo sapiens), P32249; inhibition, % at 5 µM; 7a,25-OHC stimulated; actives 0.81% (n = 360,000); in the data active means inhibition above about 38%;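 further: enzyme fragment complementation signal reports receptor beta-arrestin coupling in cells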
m5-HT2A agonist = mouse Htr2a agonists via beta-arrestin recruitment, primary screen, cell-based, luminescence; 5-hydroxytryptamine receptor 2A (Mus musculus), P35363; CHO-K1 mHTR2A beta-arrestin complementation; percent of 30 µM serotonin response; activation, % at 7.6 µM; actives 0.66% (n = 360,000);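 active means activation above a run cutoff, the mean activation of all tested compounds plus 3 SD, cut at about 14% in these data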
MC4R barr agon = MC4R agonists recruiting beta-arrestin, primary screen, cell-based, luminescence, agonist arm of biased-ligand search | U2OS MC4R beta-arrestin complementation; percent of melanotan II response, DMSO zero | AID 540308, 2011 | activation, % at 8.9 µM | actives 0.98% (n = 360,000);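 active means activation above a per-plate cutoff, the mean activation of sample wells on that plate plus 3 SD, cut at about 8% in these data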
MC4R antag cAMP = MC4R antagonists of cAMP signaling, primary screen, cell-based, TR-FRET, antagonist arm of biased-ligand search; inhibition, % at 6.5 µM; Melanocortin receptor 4 (Homo sapiens), P32245; AID 540295, 2011; MC4R-expressing cells, MTII-stimulated cAMP, LANCE TR-FRET; actives 0.48% (n = 360,000);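 active means inhibition above its plate's cutoff, the mean of tested wells on that plate plus 3 SD, cut at about 29% in these data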
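material = U2OS cells stably expressing human melanocortin 4 receptor (MC4R) | also added = Melanotan II challenge | dosing = single nominal compound dose of 6.5 µM | detection = TR-FRET with Eu-cAMP and labeled anti-cAMP, 671 nm | replication = singlicate | timing = compound 30 min, challenge 1 h, detection 1 h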
OPRM1 ag = OPRM1 agonists via beta-arrestin recruitment, confirmation, counter-screen for mouse HTR2A agonist project, cell-based, luminescence, single concentration. shares compounds with m5-HT2A agonist. U2OS OPRM1 beta-arrestin PathHunter; DMSO 0%, DAMGO 9.3 µM 100%. activation, % at 9.3 µM. actives 5.3% (n = 2,300);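 active means mean activation above the mean of DMSO-only wells plus 3 SD, cut at about 0.5% in these data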
Target sequence (P35372 whole entry, looked up): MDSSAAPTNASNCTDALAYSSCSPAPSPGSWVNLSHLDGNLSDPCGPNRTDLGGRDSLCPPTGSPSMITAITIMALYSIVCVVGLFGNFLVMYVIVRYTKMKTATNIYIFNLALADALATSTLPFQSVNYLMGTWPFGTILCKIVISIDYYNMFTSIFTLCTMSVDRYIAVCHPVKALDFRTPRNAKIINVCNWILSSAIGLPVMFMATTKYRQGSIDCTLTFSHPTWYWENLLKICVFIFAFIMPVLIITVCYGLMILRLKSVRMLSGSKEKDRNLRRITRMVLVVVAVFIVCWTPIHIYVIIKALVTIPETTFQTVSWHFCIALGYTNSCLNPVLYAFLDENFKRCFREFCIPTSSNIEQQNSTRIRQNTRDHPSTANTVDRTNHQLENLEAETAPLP
m5-HT2A ag conf = mouse HTR2A agonists, beta-arrestin recruitment, confirmation, cell-based, luminescence, CHO-K1 PathHunter, triplicate; shares compounds with m5-HT2A agonist; DMSO 0%, 30 µM serotonin 100%; activation, % at 7.6 µM; actives 19% (n = 2,300);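 active means mean activation across triplicates above the hit threshold derived in the original primary screen, cut at about 15% in these data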
A number is an active result; n = inactive; x = no result shown.

SMILES | EBI2 block | m5-HT2A agonist | MC4R barr agon | MC4R antag cAMP | OPRM1 ag | m5-HT2A ag conf
Cc1ccc(C)c(NC(=O)CCN2CCOCC2)c1 | n | 20 | n | n | n | n
C#CCOCCOCCOCCNc1nc(N2CCOCC2)nc(N2CCN(C(=O)CCCCCCCCCCNC(=O)[C@@H](CCC(=O)O)n3cc(CCCCCN)nn3)CC2)n1 | n | 15.4 | n | n | n | n
O=C(COc1ccc2ccccc2c1Br)N1CCCCC1 | n | n | n | n | x | x
CCOC(=O)c1c(C)oc2ccc(O)c(CN(C)C)c12 | n | n | n | n | x | x
Cc1occc1C(=O)N1CCN(c2ccc(Cl)c(Cl)c2)CC1 | n | 36 | n | n | n | n
O=C(CN(Cc1ccc(F)cc1)C(=O)CNS(=O)(=O)c1ccc(Cl)cc1)NCC1CCCO1 (configuration not stated) | n | n | n | n | x | x
Cc1ccc(N(CC(=O)NC2CCCC2)C(=O)c2c(C)noc2C)cc1C | n | 15 | n | n | n | n
Nc1ccn(C(C=O)CC(C=O)CO)c(=O)n1 (configuration not stated) | n | n | x | x | x | x
CCN1C(=O)[C@H]2[C@@H](c3ccc(OC)cc3)N3C(=O)CN(CC4CC4)C(=O)[C@@]3(C)[C@H]2C1=O | n | 20.8 | n | n | n | n
COc1cccc(CNC(=O)c2nnn(CC(=O)Nc3cccc(C)c3)c2N)c1 | n | 18 | n | n | n | n
CCNC(=O)CCS(=O)(=O)c1ccc2ccccc2c1 | n | 16 | n | n | n | n
Cc1cccc(N2CCN(c3ccc(N4C(=O)CCCC4=O)cc3[N+](=O)[O-])CC2C)c1 (configuration not stated) | n | 14.8 | n | n | n | n
Cc1ccc(NC(=O)COC(=O)C2(CC(=O)NC(C)C)CCCC2)cc1C | n | n | n | n | x | x
CCOCCCNC(=O)c1cn(CC)c2ccc(S(=O)(=O)N3CCOCC3)cc2c1=O | n | n | n | n | x | x
CC(=O)c1ccc(N2CCN(C(=O)C3CCN(S(=O)(=O)c4ccc5c(c4)CC(C)N5C(C)=O)CC3)CC2)cc1 (configuration not stated) | n | 16 | n | n | n | n
CCC(CC)C(=O)NCCc1cc2ccc(C)cc2[nH]c1=O | n | 21.3 | n | n | n | n
Cc1nnc(N2CCCC(C(=O)NCc3cccc(F)c3)C2)c2nn(-c3ccccc3)c(C)c12 (configuration not stated) | n | n | n | n | x | x
CCOC(=O)C1=C(COC(=O)C(CC)c2ccccc2)NC(=O)NC1C (configuration not stated) | n | n | n | n | x | x
C/C=C/C(=O)OCC(=O)Nc1nc2ccc(C)cc2s1 | n | 25.8 | n | n | n | n
Cc1ccccc1NC(=O)c1cn(-c2ccccc2)nc1-c1ccccc1 | n | n | n | n | x | x
CC1CCCC(C)N1C(=O)COC(=O)CSc1ccc(C(N)=O)cc1[N+](=O)[O-] (configuration not stated) | n | 16 | n | n | n | n
Cc1nc2c(OCCOc3ccc(F)cc3)cccn2c1N(C)C(=O)CCC1CCCC1 | n | n | n | n | x | x
Cc1cccc(C)c1NC(=O)CN(C)C(=O)CC1OC(=O)c2ccccc21 (configuration not stated) | n | 17.8 | n | n | n | n
CCC(=O)Nc1nnc(SCc2cccc(F)c2)s1 | n | 21.2 | n | n | n | n
CC(C)CN(C(=O)CSc1nncn1-c1ccccc1)c1c(N)n(CC(C)C)c(=O)[nH]c1=O | n | 16 | n | n | n | n
SMILES | EBI2 block | m5-HT2A agonist | MC4R barr agon | MC4R antag cAMP | OPRM1 ag | m5-HT2A ag conf
COc1ccccc1NC(=O)CSc1nnc(Cc2cccs2)n1C | n | n | n | n | x | x
OC[C@@H]1CN(Cc2ccco2)C[C@H](n2cnc3c(N4CCN(c5ccccc5)CC4)ncnc32)O1 | n | n | n | n | x | x
CC(C)(C)c1ccc(CC(=O)N2CCC2(C)C(=O)NS(=O)(=O)c2ccc(F)cc2F)cc1 (configuration not stated) | n | n | n | n | x | x
CC(=O)Nc1ccc(CN2CCN(CC(C)C)C(CCO)C2)cc1 (configuration not stated) | n | 14 | n | n | n | n
CCn1c(/C=C/c2c[nH]c3ccccc23)nc2ccccc2c1=O | n | n | n | n | x | x
O=C(NCCCN1CCOCC1)c1c(-c2ccccc2)oc2c1C(OCCCCCO)CCC2 (configuration not stated) | n | n | x | x | x | x
N#Cc1cccc(C(Br)S(=O)(=O)c2ccccc2)c1 (configuration not stated) | n | n | n | n | x | x
CN1C(=O)CC(C(=O)O)SC1=Nc1ccc(F)cc1 (configuration not stated) | n | n | n | n | x | x
CC(C)(C)c1ccc(/C=C/C(=O)N2CCOCC2)cc1 | n | n | n | n | x | x
O=C(COc1ccc(Cl)cc1Br)NCC(c1ccco1)N1CCCC1 (configuration not stated) | n | n | n | n | x | x
Cc1c(NC(=O)CN2C(=O)c3ccc([N+](=O)[O-])cc3C2=O)c(=O)n(-c2ccccc2)n1C | n | 17.2 | n | n | n | n
O=C(COc1ccccc1Cl)Nc1ccccc1C(=O)N1CCCCC1 | n | n | n | n | x | x
COC(=O)c1ccc2nc(-c3ccc(F)cc3)c(Cc3ccsc3)n2c1 | n | n | x | x | x | x
Cc1ccc(Cn2cccc2C2=NC(C)CO2)cc1 (configuration not stated) | n | 14.5 | n | n | n | n
Cc1nnc(SCC(=O)Nc2cc(C(N)=O)cc(C(N)=O)c2)n1-c1ccccc1 | n | n | n | n | x | x
O=c1c(Cl)c(Cl)cnn1Cc1nnc(-c2ccc(Cl)cc2)o1 | n | n | n | n | x | x
c1ccc(CNc2nc(-c3ccccc3)nc3ccccc23)cc1 | n | n | n | n | x | x
CC(=O)Nc1ccc(S(=O)(=O)N2CCN(C(=O)Cc3ccccc3)CC2)cc1 | n | 17 | n | n | n | n
